Source: ChEMBL document CHEMBL3425458, “Design, synthesis and antitumor activity of triterpenoid pyrazine derivatives from 23-hydroxybetulinic acid” (Eur J Med Chem, 2015)
pIC50: −log10 of the molar value.

Assays:
[1] = Selectivity index, ratio of IC50 for human HL7702 cells to IC50 for human HL60 cells by MTT assay
Method in brief: (§1)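 MTT assay on normal human hepatocyte line HL-7702, with 72 h treatment. Selectivity index is the IC50 in HL-7702 divided by the IC50 in each cancer cell line.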

Mus musculus [2] = experiment: Toxicity against mouse xenografted […] cells assessed as body weight at 30 mg/kg, ip administered after 7 days of tumor transplantation (reference value: 18.1 to 18.6 gms); assay type: organism-based; parameters: dose 30 mg/kg, route intraperitoneal; details: in vivo, 168 h
Method in brief: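 H22 liver cancer-bearing mice, 10 per group at start and end. Test article given ip at 30 mg/kg, with a vehicle group (0.5 mL/mouse, iv). Body weight was recorded at start and at end, alongside tumor weight.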

B16 [3] = experiment: Selectivity index, ratio of IC50 for human HL7702 cells to IC50 for mouse B16 cells by MTT assay; method in brief: as §1
B16 [4] = experiment: Induction of apoptosis in mouse B16 cells assessed as necrotic cells at 2.5 uM after 72 hrs by Annexin V-FITC/propidium iodide staining-based flow cytometry (reference value: […]); assay type: functional
Method in brief: (§2)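 B16 cells were treated with vehicle or 1.25, 2.5 or 5 µM for 72 h. Annexin V/PI staining was read by flow cytometry. Values are mean ± SE of at least three independent experiments.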

B16 [5] = experiment: Cell cycle arrest in mouse B16 cells assessed as accumulation of cells at S phase at 5 uM after 72 hrs by propidium iodide staining based flow cytometry (reference value: 59.21%); assay type: functional
B16 [6] = experiment: Cell cycle arrest in mouse B16 cells assessed as accumulation of cells at G1 phase at 1.25 uM after 72 hrs by propidium iodide staining based flow cytometry (reference value: 24.06%); assay type: functional
B16 [7] = experiment: Induction of apoptosis in mouse B16 cells assessed as late apoptotic cells at 1.25 uM after 72 hrs by Annexin V-FITC/propidium iodide staining-based flow cytometry (reference value: 3.51%); assay type: functional; method in brief: as §2
B16 [8] = experiment: Induction of apoptosis in mouse B16 cells assessed as late apoptotic cells at 5 uM after 72 hrs by Annexin V-FITC/propidium iodide staining-based flow cytometry (reference value: 3.51%); assay type: functional; method in brief: as §2
B16 [9] = experiment: Cell cycle arrest in mouse B16 cells assessed as accumulation of cells at S phase at 2.5 uM after 72 hrs by propidium iodide staining based flow cytometry (reference value: 59.21%); assay type: functional
[10] = Antiproliferative activity against human SF763 cells assessed as growth inhibition after 72 hrs by MTT assay; assay type: functional, cell-based; details: SF763, 72 h
Method in brief: (§3)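 Values are mean ± S.D. from three different experiments, each performed in triplicate.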

[11] = Antiproliferative activity against human Bel7402 cells assessed as growth inhibition after 72 hrs by MTT assay; assay type: functional, cell-based; details: Bel-7402, 72 h
Method in brief: (§4)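 IC50 is the concentration inhibiting 50% cell growth. Values are mean ± S.D. from three different experiments, each performed in triplicate.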

[12] = Antiproliferative activity against human HL60 cells assessed as growth inhibition after 72 hrs by MTT assay; assay type: functional, cell-based; details: HL-60, 72 h; method in brief: as §3
[13] = Antiproliferative activity against human HL7702 cells assessed as growth inhibition after 72 hrs by MTT assay; assay type: cell-based; details: L02, 72 h; method in brief: as §1
B16 [14] = experiment: Induction of apoptosis in mouse B16 cells assessed as late apoptotic cells at 2.5 uM after 72 hrs by Annexin V-FITC/propidium iodide staining-based flow cytometry (reference value: 3.51%); assay type: functional; method in brief: as §2
B16 [15] = experiment: Induction of apoptosis in mouse B16 cells assessed as early apoptotic cells at 2.5 uM after 72 hrs by Annexin V-FITC/propidium iodide staining-based flow cytometry (reference value: 2.15%); assay type: functional; method in brief: as §2
B16 [16] = experiment: Cell cycle arrest in mouse B16 cells assessed as accumulation of cells at G2 phase at 5 uM after 72 hrs by propidium iodide staining based flow cytometry (reference value: 16.73%); assay type: functional
[17] = Selectivity index, ratio of IC50 for human HL7702 cells to IC50 for human SF763 cells by MTT assay; method in brief: as §1
B16 [18] = experiment: Cell cycle arrest in mouse B16 cells assessed as accumulation of cells at G2 phase at 1.25 uM after 72 hrs by propidium iodide staining based flow cytometry (reference value: 16.73%); assay type: functional
B16 [19] = experiment: Cell cycle arrest in mouse B16 cells assessed as accumulation of cells at G2 phase at 2.5 uM after 72 hrs by propidium iodide staining based flow cytometry (reference value: 16.73%); assay type: functional
B16 [20] = experiment: Induction of apoptosis in mouse B16 cells assessed as necrotic cells at 5 uM after 72 hrs by Annexin V-FITC/propidium iodide staining-based flow cytometry (reference value: […]); assay type: functional; method in brief: as §2
B16 [21] = experiment: Cell cycle arrest in mouse B16 cells assessed as accumulation of cells at G2/G1 phase at 5 uM after 72 hrs by propidium iodide staining based flow cytometry (reference value: 1.83%); assay type: functional
B16 [22] = experiment: Antiproliferative activity against mouse B16 cells assessed as growth inhibition after 72 hrs by MTT assay; assay type: functional, cell-based; details: B16, 72 h; method in brief: as §4
B16 [23] = experiment: Cell cycle arrest in mouse B16 cells assessed as accumulation of cells at S phase at 1.25 uM after 72 hrs by propidium iodide staining based flow cytometry (reference value: 59.21%); assay type: functional
H22 = experiment: In vivo antitumor activity […] cells xenografted in mouse assessed as tumor growth inhibitory ratio at 30 mg/kg, ip administered after 7 days of tumor transplantation measured at 25th day after tumor inoculation; assay type: functional; details: 168 h, route intraperitoneal
Method in brief: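 Mice bearing H22 liver cancer, 10 per group. Test article at 30 mg/kg ip. Vehicle 0.5 mL/mouse iv. Cyclophosphamide 30 mg/kg iv as positive control. Tumor weight recorded to give tumor inhibitory ratio.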

B16 [24] = experiment: Induction of apoptosis in mouse B16 cells assessed as early apoptotic cells at 1.25 uM after 72 hrs by Annexin V-FITC/propidium iodide staining-based flow cytometry (reference value: 2.15%); assay type: functional; method in brief: as §2
HeLa [25] = experiment: Antiproliferative activity against human HeLa cells assessed as growth inhibition after 72 hrs by MTT assay; assay type: functional, cell-based; method in brief: as §4
B16 [26] = experiment: Induction of apoptosis in mouse B16 cells assessed as early apoptotic cells at 5 uM after 72 hrs by Annexin V-FITC/propidium iodide staining-based flow cytometry (reference value: 2.15%); assay type: functional; method in brief: as §2
B16 [27] = experiment: Induction of apoptosis in mouse B16 cells assessed as viable cells at 2.5 uM after 72 hrs by Annexin V-FITC/propidium iodide staining-based flow cytometry (reference value: […]); assay type: functional; details: B16, 72 h, read-out: Activity
B16 [28] = experiment: In vivo antitumor activity against mouse B16 cells xenografted in mouse assessed as tumor growth inhibitory ratio at 30 mg/kg, ip administered after 7 days of tumor transplantation measured at 25th day after tumor inoculation; assay type: functional; details: 168 h, route intraperitoneal
HeLa [29] = experiment: Selectivity index, ratio of IC50 for human HL7702 cells to IC50 for human HeLa cells by MTT assay; method in brief: as §1
Mus musculus [30] = experiment: Toxicity against mouse xenografted with mouse B16 cells assessed as body weight at 30 mg/kg, ip administered after 7 days of tumor transplantation (reference value: 18.2 to 18.3 gms); assay type: organism-based; parameters: dose 30 mg/kg, route intraperitoneal; details: in vivo, 168 h
B16 [31] = experiment: Cell cycle arrest in mouse B16 cells assessed as accumulation of cells at G2/G1 phase at 1.25 uM after 72 hrs by propidium iodide staining based flow cytometry (reference value: 1.83%); assay type: functional
B16 [32] = experiment: Induction of apoptosis in mouse B16 cells assessed as viable cells at 1.25 uM after 72 hrs by Annexin V-FITC/propidium iodide staining-based flow cytometry (reference value: […]); assay type: functional; details: B16, 72 h, read-out: Activity
Bel-7402 = experiment: Selectivity index, ratio of IC50 for human HL7702 cells to IC50 for human BEL7402 cells by MTT assay; method in brief: as §1
B16 [33] = experiment: Cell cycle arrest in mouse B16 cells assessed as accumulation of cells at G2/G1 phase at 2.5 uM after 72 hrs by propidium iodide staining based flow cytometry (reference value: 1.83%); assay type: functional
B16 [34] = experiment: Induction of apoptosis in mouse B16 cells assessed as necrotic cells at 1.25 uM after 72 hrs by Annexin V-FITC/propidium iodide staining-based flow cytometry (reference value: […]); assay type: functional; method in brief: as §2
B16 [35] = experiment: Cell cycle arrest in mouse B16 cells assessed as accumulation of cells at G1 phase at 2.5 uM after 72 hrs by propidium iodide staining based flow cytometry (reference value: 24.06%); assay type: functional
B16 [36] = experiment: Induction of apoptosis in mouse B16 cells assessed as viable cells at 5 uM after 72 hrs by Annexin V-FITC/propidium iodide staining-based flow cytometry (reference value: […]); assay type: functional; details: B16, 72 h, read-out: Activity
B16 [37] = experiment: Cell cycle arrest in mouse B16 cells assessed as accumulation of cells at G1 phase at 5 uM after 72 hrs by propidium iodide staining based flow cytometry (reference value: 24.06%); assay type: functional

What does the source list for `C=C(C)[C@@H]1CC[C@]2(C(=O)N3CCOCC3)CC[C@]3(C)[C@H](CC[C@@H]4[C@@]5(C)Cc6nccnc6[C@@](C)(COC(C)=O)[C@@H]5CC[C@]43C)[C@@H]12`?
Ratio IC50 [1]: 11; Activity (Mus musculus [2]): 25.9 g; Ratio IC50 (B16 [3]): 17.1; Activity (B16 [4]): 0.52%; Activity (B16 [5]): 63.27%; Activity (B16 [6]): 29.67%; Activity (B16 [7]): 5.18%; Activity (B16 [8]): 12.1%; Activity (B16 [9]): 58.79%; pIC50 [10]: 5.45; pIC50 [11]: 5.15; pIC50 [12]: 5.15; pIC50 [13]: 4.12; Activity (B16 [14]): 11.48%; Activity (B16 [15]): 20.14%; Activity (B16 [16]): 3.27%; Ratio IC50 [17]: 21.4; Activity (B16 [18]): 9.18%; Activity (B16 [19]): 6.54%; Activity (B16 [20]): 1.96%; Activity (B16 [21]): 1.85%; pIC50 (B16 [22]): 5.35; Activity (B16 [23]): 61.15%; inhibition in vivo at 30 mg/kg (H22): 55.6%; Activity (B16 [24]): 11.33%; pIC50 (HeLa [25]): 5.29; Activity (B16 [26]): 45.34%; viability at 2.5 µM (B16 [27]): 67.8%; inhibition in vivo at 30 mg/kg (B16 [28]): 62.7%; Ratio IC50 (HeLa [29]): 14.7; Activity (Mus musculus [30]): 25.9 g; Activity (B16 [31]): 1.82%; viability at 1.25 µM (B16 [32]): 82.6%; Ratio IC50 (Bel-7402): 11; Activity (B16 [33]): 1.85%; Activity (B16 [34]): 0.86%; Activity (B16 [35]): 34.67%; viability at 5 µM (B16 [36]): 40.6%; Activity (B16 [37]): 33.46%
